Assay results as given in ChEMBL document CHEMBL3593157, “Discovery of a 1-isopropyltetrahydroisoquinoline derivative as an orally active N-type calcium channel blocker for neuropathic pain” (Bioorg Med Chem, 2015).

What was measured:
[1] = Inhibition of N-type calcium channel in human IMR-32 cells by FLIPR assay; format: cell-based
Summary of the method: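 Fluorometric imaging plate reader calcium assay in IMR-32 human neuroblastoma cells. Nitrendipine present to block endogenous L-type calcium channels. IC50 determined in duplicate in one experiment.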

Cytochrome P450 2D6 = Cytochrome P450 2D6 (Homo sapiens, UniProt P10635); assay: Inhibition of CYP2D6 in human liver microsomes using dextromethorphan as substrate preincubated for 30 mins before substrate addition measured after 20 mins by LC-MS/MS analysis
Cytochrome P450 2D6, sequence (P10635 whole entry): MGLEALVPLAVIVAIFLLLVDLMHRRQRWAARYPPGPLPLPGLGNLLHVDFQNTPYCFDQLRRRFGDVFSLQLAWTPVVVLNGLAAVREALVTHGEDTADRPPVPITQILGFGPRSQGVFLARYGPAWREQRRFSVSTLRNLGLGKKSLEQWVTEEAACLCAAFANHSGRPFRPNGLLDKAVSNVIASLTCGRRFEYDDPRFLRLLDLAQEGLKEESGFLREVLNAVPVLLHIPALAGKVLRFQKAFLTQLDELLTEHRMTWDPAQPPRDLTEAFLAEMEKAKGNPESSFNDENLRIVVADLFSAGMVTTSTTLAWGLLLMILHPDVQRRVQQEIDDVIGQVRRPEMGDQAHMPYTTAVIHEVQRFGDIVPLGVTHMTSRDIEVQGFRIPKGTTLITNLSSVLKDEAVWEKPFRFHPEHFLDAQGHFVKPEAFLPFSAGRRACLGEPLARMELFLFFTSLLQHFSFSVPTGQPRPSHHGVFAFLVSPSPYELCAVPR

[2] = Aqueous solubility of the compound in Japanese Pharmacopoeia 2nd fluid at pH 6.8; format: physicochemical
Summary of the method: (§1)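 Solubility measured in Japanese Pharmacopoeia 1st fluid for the dissolution test (pH 1.2) and 2nd fluid (pH 6.8).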

[3] = molecular target: Voltage-gated inwardly rectifying potassium channel KCNH2 (Homo sapiens, UniProt Q12809); assay: Inhibition of human ERG expressed in CHO cells after 10 mins by Rb efflux assay; format: cell-based
Voltage-gated inwardly rectifying potassium channel KCNH2, sequence (Q12809 whole entry): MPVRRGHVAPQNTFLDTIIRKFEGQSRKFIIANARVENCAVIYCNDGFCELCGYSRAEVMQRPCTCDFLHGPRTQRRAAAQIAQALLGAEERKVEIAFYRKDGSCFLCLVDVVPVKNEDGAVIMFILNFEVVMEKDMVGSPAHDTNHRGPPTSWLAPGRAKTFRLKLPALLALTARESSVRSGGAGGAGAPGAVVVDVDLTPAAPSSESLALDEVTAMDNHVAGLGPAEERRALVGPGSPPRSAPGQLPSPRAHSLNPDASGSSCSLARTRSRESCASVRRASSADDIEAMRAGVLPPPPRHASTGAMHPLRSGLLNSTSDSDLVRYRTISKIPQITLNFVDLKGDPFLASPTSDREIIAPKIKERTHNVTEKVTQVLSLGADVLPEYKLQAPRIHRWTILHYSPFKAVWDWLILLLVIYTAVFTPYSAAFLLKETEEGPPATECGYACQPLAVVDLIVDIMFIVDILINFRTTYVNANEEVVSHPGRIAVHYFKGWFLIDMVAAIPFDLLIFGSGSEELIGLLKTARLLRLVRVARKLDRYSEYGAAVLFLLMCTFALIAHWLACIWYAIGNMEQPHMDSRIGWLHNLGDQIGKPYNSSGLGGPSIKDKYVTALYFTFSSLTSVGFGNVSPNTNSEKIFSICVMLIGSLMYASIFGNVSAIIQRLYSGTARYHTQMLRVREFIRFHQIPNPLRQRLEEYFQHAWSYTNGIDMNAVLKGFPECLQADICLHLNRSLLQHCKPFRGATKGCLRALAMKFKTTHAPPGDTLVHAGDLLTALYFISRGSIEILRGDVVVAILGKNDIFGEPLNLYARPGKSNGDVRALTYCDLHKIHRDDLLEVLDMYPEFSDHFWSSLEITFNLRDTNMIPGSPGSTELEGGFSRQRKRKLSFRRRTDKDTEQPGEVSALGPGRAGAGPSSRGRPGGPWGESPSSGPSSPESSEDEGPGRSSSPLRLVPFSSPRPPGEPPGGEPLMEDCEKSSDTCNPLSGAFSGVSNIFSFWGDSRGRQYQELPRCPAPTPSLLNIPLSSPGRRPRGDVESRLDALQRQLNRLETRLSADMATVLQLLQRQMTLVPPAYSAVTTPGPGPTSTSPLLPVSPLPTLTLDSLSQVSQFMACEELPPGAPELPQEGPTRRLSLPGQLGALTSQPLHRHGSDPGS

[4] = Aqueous solubility of the compound in Japanese Pharmacopoeia 1st fluid at pH 1.2; format: physicochemical; summary of the method: as §1
Cytochrome P450 2C9 = Cytochrome P450 2C9 (Homo sapiens, UniProt P11712); assay: Inhibition of recombinant human CYP2C9 using 7-methoxy-4-trifluoromethylcoumarin as substrate after 45 mins by fluorescence-based assay; format: ADME
Cytochrome P450 2C9, sequence (P11712 whole entry): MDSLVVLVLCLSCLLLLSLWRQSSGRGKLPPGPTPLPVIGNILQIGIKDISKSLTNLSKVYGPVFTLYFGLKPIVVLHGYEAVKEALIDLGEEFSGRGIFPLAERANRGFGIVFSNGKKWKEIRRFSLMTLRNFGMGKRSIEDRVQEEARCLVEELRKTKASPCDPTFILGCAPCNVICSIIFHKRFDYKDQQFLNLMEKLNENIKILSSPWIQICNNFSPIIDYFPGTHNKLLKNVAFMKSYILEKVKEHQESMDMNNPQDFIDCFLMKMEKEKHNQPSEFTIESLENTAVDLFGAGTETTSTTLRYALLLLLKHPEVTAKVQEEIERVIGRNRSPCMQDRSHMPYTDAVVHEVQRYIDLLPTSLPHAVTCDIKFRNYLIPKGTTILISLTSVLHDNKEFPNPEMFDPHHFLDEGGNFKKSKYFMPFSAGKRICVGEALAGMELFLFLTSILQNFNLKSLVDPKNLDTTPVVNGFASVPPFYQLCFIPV

[5] = Intrinsic clearance in human liver microsomes at 0.2 uM measured up to 45 mins by LC-MS/MS analysis; format: ADME; conditions: read-out: CLH
Summary of the method: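 Human liver microsomes (0.2 mg protein/mL) in 100 mM Na+–K+ phosphate buffer pH 7.4 with 1 mM NADPH and 0.1 mM EDTA, preincubated 5 min at 37 °C. Compound at 0.2 µM final, sampled at 0, 15, 30 and 45 min. Residual compound measured by LC–MS/MS. CLint = disappearance rate constant / microsomal protein, from a least-squares linear fit.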

Mus musculus [6] = assay: Antinociceptive activity in ddY mouse assessed as inhibition of formalin-induced paw lifting/licking behavior at 100 mg/kg, po administered 15 mins before formalin challenge measured up to 15 to 25 mins; format: functional
Summary of the method: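 Male ddY mice dosed orally at 100 mg/kg. 2% formalin (20 µL) injected subcutaneously into the plantar hindpaw. Lifting/licking time in the second phase (15–25 min) expressed as % inhibition.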

Rattus norvegicus [7] = assay: Analgesic activity in po dosed Sprague-Dawley rat L5/L6 spinal nerve ligation model assessed as reduction of mechanical allodynia; format: functional, organism-based
Summary of the method: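 Male Sprague-Dawley rats with L5/L6 spinal nerve ligation (Chung method). Compound given orally at 1 to 10 mg/kg. Hindpaw withdrawal threshold to mechanical stimuli measured on the operated and non-operated sides against vehicle groups, n = 8. ED50 derived from the dose-response. Dunnett's test against the operated-side vehicle group.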

Mus musculus [8] = assay: Toxicity in intrathecally dosed ddY mouse at 10 to 100 […] measured up to 25 mins; format: organism-based; conditions: in vivo, icv_or_intrathecal
Rattus norvegicus [9] = assay: Neurotoxicity in Sprague-Dawley rat assessed as effect on motor coordination by measuring time spent on rod at 30 mg/kg, po by rotarod test; format: toxicity, organism-based; conditions: in vivo
Summary of the method: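 Motor coordination in Sprague-Dawley rats after oral dosing, assessed by an accelerating rotarod test.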

[10] = Lipophilicity, log D of the compound at pH 7.4; format: physicochemical
Summary of the method: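 cLogD at pH 7.4 calculated with ACD/PhysChem Batch rather than measured.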

Mus musculus [11] = assay: Antinociceptive activity in intrathecally dosed ddY mouse assessed as reduction of formalin-induced paw lifting/licking behavior administered 15 mins before formalin challenge measured up to 10 mins; format: functional
Summary of the method: (§2)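 Male ddY mice given an intrathecal bolus. After 15 min, 2% formalin (20 µL) injected subcutaneously into the plantar hindpaw. Total lifting/licking time recorded for 0–10 min (first phase) and 15–25 min (second phase). Mean of n = 6 against vehicle, Dunnett's test. ED50 in nmol/body.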

Mus musculus [12] = assay: Antinociceptive activity in intrathecally dosed ddY mouse assessed as reduction of formalin-induced paw lifting/licking behavior administered 15 mins before formalin challenge measured after 15 to 25 mins; format: functional; summary of the method: as §2

Row | IC50 [1] [µM] | IC50 (Cytochrome P450 2D6) [µM] | Structure (SMILES) | further results
1 | 1.6 |  | COc1ccc2c(c1)C(C(C)C)N(C(=O)CNCC1(O)CCCCC1)CC2 (stereo not drawn) | 
2 | 1.6 | < 0.78 | Cc1cccc2c1C(C(C)C)N(C(=O)CNCC1(O)CCCCC1)CC2 (stereo not drawn) | 
3 | 2.1 |  | COc1ccc2c(c1)CCN(C(=O)CNCC1(O)CCCCC1)[C@H]2C(C)C | solubility [2]: > 100 µg/mL; IC50 [3]: > 100 µM; solubility [4]: > 100 µg/mL; IC50 (Cytochrome P450 2C9): > 50 µM; CLint scaled at 0.2 µM [5]: 188 mL/min/kg
4 | 6.1 |  | CC(C)(O)C1c2ccccc2CCN1C(=O)CNCC1(O)CCCCC1 (stereo not drawn) | 
5 | 1.4 |  | COc1cccc2c1C(C(C)C)N(C(=O)CNCC1(O)CCCCC1)CC2 (stereo not drawn) | 
6 | 1.3 |  | COc1ccc2c(c1)CCN(C(=O)CNCC1(O)CCCCC1)C2C(C)C (stereo not drawn) | 
7 | 1.4 | < 0.78 | Cc1ccc2c(c1)C(C(C)C)N(C(=O)CNCC1(O)CCCCC1)CC2 (stereo not drawn) | 
8 | 1.5 |  | CC(C)C1c2c(F)cccc2CCN1C(=O)CNCC1(O)CCCCC1 (stereo not drawn) | 
9 | 2.9 |  | CC1c2ccccc2CCN1C(=O)CNCC1(O)CCCCC1 (stereo not drawn) | 
10 | 1.1 |  | CC(C)C1c2ccccc2CCN1C(=O)CNCC1(O)CCCCC1 (stereo not drawn) | 
11 | 0.99 |  | O=C(CNCC1(O)CCCCC1)N1CCc2ccccc2C1C1CCCC1 (stereo not drawn) | 
12 | 8 |  | O=C(CNCC1(O)CCCCC1)N1CCc2ccccc2C1 | 
13 | 1.9 |  | COc1ccc2c(c1)CCN(C(=O)CNCC1(O)CCCCC1)[C@@H]2C(C)C | inhibition in vivo at 100 mg/kg (Mus musculus [6]): 64%; solubility [2]: > 100 µg/mL; IC50 [3]: > 100 µM; Activity (Rattus norvegicus [7]): Dose-dependent effect; Activity (Mus musculus [8]): Non-toxic; Activity (Rattus norvegicus [9]): Non-toxic; solubility [4]: > 100 µg/mL; logD [10]: 2.4; Activity (Mus musculus [11]): Dose-dependent effect; ED50 (Mus musculus [11]): >100 nmol; IC50 (Cytochrome P450 2C9): > 50 µM; CLint scaled at 0.2 µM [5]: 101 mL/min/kg; Activity (Mus musculus [12]): Dose-dependent effect; ED50 (Mus musculus [12]): 25.4 nmol
14 | 0.8 | < 0.78 | CC(C)(C)C1c2ccccc2CCN1C(=O)CNCC1(O)CCCCC1 (stereo not drawn) | 
15 | 0.73 | < 0.78 | CCC(CC)C1c2ccccc2CCN1C(=O)CNCC1(O)CCCCC1 (stereo not drawn) | 
16 | 1 | < 0.39 | O=C(CNCC1(O)CCCCC1)N1CCc2ccccc2[C@@H]1c1ccccc1 | 
17 | 0.89 | 0.39 | CC(C)C1c2ccc(F)cc2CCN1C(=O)CNCC1(O)CCCCC1 (stereo not drawn) | 
18 | 4.1 |  | O=C(CNCC1(O)CCCCC1)N1CCc2ccccc2C1C1CCOCC1 (stereo not drawn) | 
19 | 1.4 | < 0.78 | Cc1cccc2c1CCN(C(=O)CNCC1(O)CCCCC1)C2C(C)C (stereo not drawn) | 
20 | 1.3 | 0.68 | CC(C)C1c2cc(F)ccc2CCN1C(=O)CNCC1(O)CCCCC1 (stereo not drawn) | 
21 | 3.7 |  | COC(C)(C)C1c2ccccc2CCN1C(=O)CNCC1(O)CCCCC1 (stereo not drawn) | 
